Sampled rows, rich in hits. Any-hit rate of the full collection: about 2.6%.
SIRT5 block: sirtuin-5 (human) deacylase inhibition; AID 652115; inhibition, % at 15 µM; 1.1% of 330,000 active; Purified SirT5, succinyl-peptide AMC, trypsin-coupled fluorescence; in the data active means inhibition above about 15%
Target sequence (Q9NXA8 whole entry, looked up): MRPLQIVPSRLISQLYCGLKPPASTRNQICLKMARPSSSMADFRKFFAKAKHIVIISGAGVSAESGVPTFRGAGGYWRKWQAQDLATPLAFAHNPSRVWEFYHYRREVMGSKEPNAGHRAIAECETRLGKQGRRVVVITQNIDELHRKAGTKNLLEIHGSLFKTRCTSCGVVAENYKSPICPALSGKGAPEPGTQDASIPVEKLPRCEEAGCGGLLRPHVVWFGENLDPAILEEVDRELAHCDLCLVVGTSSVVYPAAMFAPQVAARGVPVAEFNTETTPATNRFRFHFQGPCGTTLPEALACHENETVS
FGF22 binding: FGF22 (human) thermal shift binding | Q9HCT0 | recombinant FGF22 thermal shift, SYPRO orange fluorescence; percent of sucrose octasulfate shift, DMSO zero | activity (Tm shift, normalised), % at 9.99 µM | 1.5% of 340,000 active | AID 651658;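 active means mean Tm shift, scaled 0 neutral to 100 positive control, at about 1.3% or above, every replicate too, limit read from the data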
Casp6 inh: caspase-6 (human) enzyme inhibition; P55212; purified caspase-6, Z-VEID-R110 cleavage fluorescence; inhibition, % at 12.5 µM; 0.53% of 350,000 active; AID 686996;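 active means mean inhibition across replicates at least about 35%, with every replicate also reaching that limit, limit read from the data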;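 further: 0% = median of neutral control wells and 100% = no fluorescence left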
UCH37 DUB inh: blocks the human deubiquitinase UCH37. purified proteasome/UCH37, Ub-AMC cleavage fluorescence. 0.33% of 330,000 active. inhibition, % (test concentration not listed). AID 588478. Q9Y5K5;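 active means mean inhibition over replicate wells above about 20%, limit read from the data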;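 further: 0% = compound-free wells with enzyme and 100% = wells lacking proteasome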
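Reagent: Ub-AMC substrate; assay system: Proteasome-associated human UCH37 deubiquitinase; controls: no-proteasome and no-compound wells; read-out: % inhibition of Ub-AMC cleavage fluorescence; timing: 30 min preincubation with enzyme, 25 min cleavage at room temperature; signal: AMC fluorescence from Ub-AMC cleavage, excitation 355 nm, emission 460 nm; buffer or medium: Tris-HCl pH 7.4 plus ovalbumin, ATP-MgCl2, DTT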
NSD2 inh: blocks human histone methyltransferase NSD2 | O96028 | NSD2 peptide methylation, AlphaScreen, 120 min | inhibition, % at 12.5 µM | 0.54% of 310,000 active | AID 743445; in the data active means inhibition above about 50%
An asterisk follows results filed as active.

`Cc1ccc(-c2cnc3c(c2)C(=O)N([C@H](C)CO)C[C@@H](C)[C@@H](CN(C)C(=O)c2cccc(F)c2)O3)cc1` gave SIRT5 block -1, FGF22 binding 0 and Casp6 inh 2.
Screening O=C(NCc1ccc(Cl)cc1)C(=O)Nc1nccs1 returned SIRT5 block -2, FGF22 binding 0, Casp6 inh -1, UCH37 DUB inh 2 and NSD2 inh -8.
Screening O=C(OCC1OC(n2ccc(=O)[nH]c2=O)C2OC12)c1ccccc1 (configuration not stated) returned FGF22 binding 43*, Casp6 inh 3, UCH37 DUB inh 3 and NSD2 inh -4.
`CC1CCc2[nH]c3ccc(C(=O)O)cc3c2C1` (configuration not stated) gave SIRT5 block -9, FGF22 binding 0, Casp6 inh 48*, UCH37 DUB inh 4 and NSD2 inh 0.
For CC(C)(C)NCC(O)COc1ccc(Br)cc1 (configuration not stated) the results were SIRT5 block -5, FGF22 binding 44*, Casp6 inh -5, UCH37 DUB inh 1 and NSD2 inh 11.
Cc1ccc(C)c(S(=O)(=O)Nc2cc(SCC(=O)O)c(O)c3ccccc23)c1 was read as UCH37 DUB inh 23*.
`Cn1cnc(S(=O)(=O)NCc2ccccc2)c1` gave UCH37 DUB inh -3 and NSD2 inh -3.
Cc1nn(-c2ccc3ccccc3c2)c(=O)c2ccccc12 was read as SIRT5 block 1, FGF22 binding 44*, Casp6 inh 0, UCH37 DUB inh -3 and NSD2 inh -2.
`CN(C)CC(=O)N[C@@H]1CC[C@H](CCNC(=O)C2CC2)O[C@H]1CO` gave SIRT5 block 8 and Casp6 inh -6.
Cc1cc(C)n(-c2cccc(C(=O)O)c2)n1 was read as SIRT5 block -5, FGF22 binding 44*, Casp6 inh -4, UCH37 DUB inh 1 and NSD2 inh -1.
Screening O=C(O)c1ccc(NC(=O)c2cccc(C(=O)Nc3ccc(C(=O)O)cc3)c2)cc1 returned SIRT5 block 33*, FGF22 binding 0, Casp6 inh 3, UCH37 DUB inh -2 and NSD2 inh -1.
For CC(C)[C@H](NC(=O)c1ccco1)C(=O)OCC(=O)N(C)c1ccccc1 the results were SIRT5 block -4, FGF22 binding 0, Casp6 inh -2, UCH37 DUB inh 4 and NSD2 inh 5.
`C[C@@H]1CN([C@@H](C)CO)C(=O)c2cc(NC(=O)Nc3ccc(C(F)(F)F)cc3)ccc2O[C@@H]1CN(C)S(=O)(=O)c1ccc(Cl)cc1` gave SIRT5 block 5, FGF22 binding 0 and Casp6 inh 1.
Cc1cc(C)nc(NN=Cc2cn[nH]c2-c2ccccc2)n1 was read as UCH37 DUB inh 3.
`CN1CCN(C(=O)CCN2C(=O)S/C(=C/c3ccc(Cl)cc3)C2=O)CC1` gave SIRT5 block 0, FGF22 binding 43*, Casp6 inh -1, UCH37 DUB inh 7 and NSD2 inh 1.
`NC(=S)Nc1ncc(C(F)(F)F)cc1Cl` gave SIRT5 block -3, FGF22 binding 43*, Casp6 inh 1 and NSD2 inh -1.
Screening COc1ccc(-n2c(=O)c3ccccc3n(CC(=O)NCC3CCCO3)c2=O)cc1 (configuration not stated) returned SIRT5 block 2, FGF22 binding 44*, Casp6 inh -8, UCH37 DUB inh 4 and NSD2 inh -2.
`O=C(C[C@H]1C[C@H]2c3cc(NC(=O)Nc4ccc(C(F)(F)F)cc4)ccc3O[C@H]2[C@H](CO)O1)NCC1CC1` gave SIRT5 block 1, FGF22 binding 0 and Casp6 inh 2.
CC(C)NC(=O)N(C)C[C@@H]1Oc2c(NC(=O)Nc3cccc4ccccc34)cccc2C(=O)N([C@@H](C)CO)C[C@H]1C was read as SIRT5 block 7, FGF22 binding -1 and Casp6 inh -2.
`CCC(=O)N1CC[C@@H]2[C@H](CO)Nc3ccc(C#Cc4ccc(OC)cc4)cc3[C@@H]21` gave SIRT5 block 17*, FGF22 binding 0 and Casp6 inh -5.
NC(=O)NN=Cc1ccc(-c2ccc(S(=O)(=O)Nc3ncccn3)cc2)o1 was read as UCH37 DUB inh -27.
`CNC(=O)c1cc(Oc2ccc(NC(=O)Nc3ccc(Cl)c(C(F)(F)F)c3)cc2)ccn1` gave SIRT5 block -1, FGF22 binding 0, Casp6 inh 1 and UCH37 DUB inh 31*.

High-throughput results deposited in PubChem by several laboratories.
